Reference: ChEMBL document CHEMBL3297691, “Development and bioorthogonal activation of palladium-labile prodrugs of gemcitabine” (J Med Chem, 2014)
Each block holds one compound with its values, some of them ahead of it. Calls of active or inactive are those of the source. The rule behind the calls is not given here.

Experiments:
[1] = Cytotoxicity against human BxPC3 cells after 4 days by PrestoBlue assay; conditions: BXPC-3, 96 h
BXPC-3 [2] = assay: Cytotoxicity against human BxPC3 cells at 100 nM after 5 days by PrestoBlue assay in presence of palladium-resins; format: functional, cell-based
In short: (§1)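 BxPC-3 (RPMI; 2,500 cells/well) or Mia PaCa-2 (DMEM; 1,000 cells/well) in 10% FBS and 2 mM L-glutamine were grown 48 h, then given fresh medium with compound (3, 10, 30, 100, 300 nM), with or without Pd0-resins (0.67 mg/mL), in 0.1% DMSO. After 5 days at 37 °C and 5% CO2, PrestoBlue (10% v/v) was added for 60 min; fluorescence ex 540/em 590 nm, normalized to DMSO wells; n = 3.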

[3] = Prodrug conversion in phosphate buffered saline assessed as compound retention time at 100 uM after 6 to 24 hrs by HPLC analysis in presence of palladium-resins; format: physicochemical; conditions: buffer
In short: (§2)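 Prodrug at 100 μM in PBS (300 mOsm/kg, pH 7.4) was shaken at 1400 rpm and 37 °C with Pd0-resins (1 mg/mL, 4.4% w/w Pd; [Pd0] 400 μM). Samples were taken at 0, 6 and 24 h for reverse-phase HPLC with UV at 280 nm: water/acetonitrile with 0.1% formic acid, 95:5 to 5:95 over 3 min.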

[4] = Cytotoxicity against human MIAPaCa2 cells after 5 days by PrestoBlue assay; format: functional, cell-based; conditions: MIA PaCa-2, 96 h, in the assay text read “4 days” for “5 days”
[5] = Prodrug conversion in phosphate buffered saline assessed as formation of gemcitabine at 100 uM after 24 hrs by HPLC analysis in presence of palladium-resins; format: physicochemical; conditions: buffer
In short: as §2

[6] = Toxicity in human BxPC3 cells assessed as cell growth at 30 nM up to 120 hrs by IncuCyte ZOOM analysis; format: cell-based; conditions: bxpc-3, 120 h, 0.03 µM
In short: (§3)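 BxPC-3 cells in RPMI with 10% FBS and 2 mM L-glutamine were treated once at 30 nM. Wells were imaged every 3 h for 5 d (120 h) by IncuCyte ZOOM inside the incubator (37 °C, 5% CO2). Confluence came from image analysis; n = 3, ± SD.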

[7] = Toxicity in human MIAPaCa2 cells assessed as induction of DNA damage by measuring phosphorylated gamma-H2AX level at 300 nM after 24 hrs by immunofluorescence analysis; format: cell-based; conditions: mia paca-2, 24 h, 0.3 µM
In short: (§4)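 Mia PaCa-2 cells (2,000/well, DMEM) were grown 48 h, then treated 24 h at 300 nM in 0.1% DMSO, with or without Pd0-resins (0.67 mg/mL). The prodrug–resin mix was preincubated 24 h at 37 °C before addition. Cells were fixed in 4% paraformaldehyde and permeabilized with 0.1% Triton X-100. Staining used rabbit anti-phospho-H2AX Ser139 (1:400, 1 h, RT), then Alexa 488 secondary, Hoechst and phalloidin. Imaged by confocal microscopy.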

[8] = Cytotoxicity against human BxPC3 cells at 10 to 100 nM after 5 days by PrestoBlue assay; format: cell-based; conditions: bxpc-3, 120 h, 0.1 µM
In short: as §1

BXPC-3 [9] = assay: Cytotoxicity against human BxPC3 cells at 30 nM up to 120 hrs by IncuCyte ZOOM analysis; format: functional, cell-based
In short: as §3

[10] = Prodrug conversion in phosphate buffered saline assessed as half life of formation of gemcitabine at 100 uM by HPLC analysis in presence of palladium-resins; format: physicochemical; conditions: buffer
[11] = Cytotoxicity against human BxPC3 cells after 5 days by PrestoBlue assay; format: functional, cell-based; conditions: BXPC-3, 96 h, in the assay text read “4 days” for “5 days”
[12] = Toxicity in human MIAPaCa2 cells assessed as induction of DNA damage by measuring phosphorylated gamma-H2AX level at 300 nM after 24 hrs by immunofluorescence analysis in presence of palladium-resins; format: cell-based; conditions: mia paca-2, 24 h, 0.3 µM
In short: as §4

BXPC-3 [13] = assay: Cytotoxicity against human BxPC3 cells at 10 to 100 nM after 5 days by PrestoBlue assay in presence of palladium-resins; format: functional, cell-based
In short: as §1

MIA PaCa-2 = assay: Cytotoxicity against human MIAPaCa2 cells at 30 to 300 nM after 5 days by PrestoBlue assay in presence of palladium-resins; format: functional, cell-based
In short: as §1

[14] = Cytotoxicity against human MIAPaCa2 cells at 30 to 300 nM after 5 days by PrestoBlue assay; format: cell-based; conditions: mia paca-2, 120 h, 0.3 µM
In short: as §1

[15] = Prodrug conversion in phosphate buffered saline assessed as gemcitabine retention time at 100 uM after 6 to 24 hrs by HPLC analysis in presence of palladium-resins; format: physicochemical; conditions: buffer
In short: as §2

[16] = Cytotoxicity against human MIAPaCa2 cells after 4 days by PrestoBlue assay; conditions: MIA PaCa-2, 96 h
Danio rerio = species: Danio rerio; assay: Prodrug conversion in zebrafish yolk assessed as formation of rhodamine 110 at 5 uM after 24 hrs by fluorescence microscopic analysis in presence of palladium-resins; conditions: in vivo

Retention_time [3]: 2.96 min
SMILES: O=C(Nc1ccn([C@H]2O[C@H](CO)[C@@H](O)C2(F)F)c(=O)n1)OCc1ccccc1
EC50 [1]: 253 nM | Activity (BXPC-3 [2]): inactive | EC50 [4]: 94 nM

Drug metabolism [5]: Active | t1/2 [10]: < 6 h | Retention_time [3]: 2.45 min
SMILES: C#CCOC(=O)Nc1ccn([C@H]2O[C@H](CO)[C@@H](O)C2(F)F)c(=O)n1
Activity [6]: 100% | Activity [7]: Non-toxic | Activity [8]: Non-toxic | Activity (BXPC-3 [9]): Active | Activity (BXPC-3 [2]): Active | EC50 [11]: 237 nM | Activity [12]: Toxic | Activity (BXPC-3 [13]): Active | Activity (MIA PaCa-2): Active | EC50 [4]: 1400 nM | Activity [14]: Non-toxic

Retention_time [15]: 0.93 min
SMILES: Nc1ccn([C@@H]2O[C@H](CO)[C@@H](O)C2(F)F)c(=O)n1 [GEMCITABINE]
EC50 [11]: 10 nM | EC50 [4]: 2000 nM

Drug metabolism [5]: Active | Retention_time [3]: 2.56 min
SMILES: C=CCOC(=O)Nc1ccn(C2O[C@H](CO)[C@@H](O)C2(F)F)c(=O)n1 (single isomer, unassigned)
EC50 [1]: 335 nM | Activity [6]: 100% | Activity [8]: Non-toxic | Activity (BXPC-3 [9]): Active | Activity (BXPC-3 [2]): Active | Activity (BXPC-3 [13]): Active | Activity (MIA PaCa-2): Active | EC50 [4]: 900 nM | Activity [14]: Non-toxic

Second part, the compound before the results:

SMILES: C=CCOC(=O)OC[C@H]1O[C@H](n2ccc(N)nc2=O)C(F)(F)[C@@H]1O
EC50 [11]: 22 nM | EC50 [4]: 27 nM

SMILES: C#CCOC(=O)OC[C@H]1O[C@H](n2ccc(N)nc2=O)C(F)(F)[C@@H]1O
EC50 [11]: 13 nM | EC50 [16]: 45 nM

SMILES: C#CCOC(=O)Nc1ccc2c(c1)Oc1cc(NC(=O)OCC#C)ccc1C21OC(=O)c2ccccc21
Drug metabolism (Danio rerio): metabolite_detected

SMILES: Nc1ccn([C@H]2O[C@H](COC(=O)OCc3ccccc3)[C@@H](O)C2(F)F)c(=O)n1
EC50 [11]: 12 nM | EC50 [4]: 29 nM

SMILES: O=C(Nc1ccc2c(c1)Oc1cc(NC(=O)OCc3ccccc3)ccc1C21OC(=O)c2ccccc21)OCc1ccccc1
Drug metabolism (Danio rerio): metabolite_notdetected
